Results from ChEMBL document CHEMBL1138870, “In vitro and in vivo efficacy and in vitro metabolism of 1-phenyl-3-aryl-2-propen-1-ones against Plasmodium falciparum” (Bioorg Med Chem Lett, 2006).
Calls of active or inactive are those of the source. The rule behind the calls is not given here.

How the values were obtained:
Plasmodium falciparum [1] = test: Antimalarial activity against Plasmodium falciparum W2; format: functional, organism-based
Outline: (§1)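 Cultured P. falciparum parasites were exposed to compound, and inhibition of [³H]hypoxanthine uptake was measured to give the IC50. Values come from a single experiment.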

Plasmodium falciparum [2] = test: Antimalarial activity against Plasmodium falciparum D6; format: functional, organism-based; outline: as §1
Plasmodium falciparum [3] = test: Resistance index, IC50 of Plasmodium falciparum W2/IC50 Plasmodium falciparum D6; format: ADME, organism-based; details: in vitro
Outline: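 Ratio of IC50 against P. falciparum W2 to IC50 against strain D6. Each IC50 comes from in vitro inhibition of [3H]hypoxanthine uptake by the parasites, with values from a single experiment.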

Mus musculus = test: Effect on survival of mice (Mus musculus) infected with Plasmodium berghei at 640 mg/kg, perorally; format: functional, organism-based; design: dose 640 mg/kg
Outline: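 Mice were inoculated intraperitoneally on day 0 with 1.0 × 10⁶ P. berghei P-line-infected red cells. Compound was dissolved in DMSO, diluted with 0.5% hydroxyethylcellulose and 0.1% Tween, and given orally once daily on days 3–7 at 640 mg/kg/dose. Survival of five treated mice was compared with five untreated infected controls.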

[4] = Metabolic stability in mouse liver microsomes; format: ADME, Microsome

Row | Compound | IC50 (Plasmodium falciparum [1]) | IC50 (Plasmodium falciparum [2]) | Ratio IC50 (Plasmodium falciparum [3]) | Activity (Mus musculus) | half-life [4]
1 | COc1ccc(C(=O)/C=C/c2ccnc3ccccc23)c(OC)c1OC | > 14 µM | 2.6 µM |  |  | 
2 | COc1cccc(OC)c1C(=O)/C=C/c1cccc2ccccc12 | 3.1 µM | 3.2 µM | 0.97 |  | 
3 | COc1ccc(C(=O)/C=C/c2ccc3ccccc3c2)c(OC)c1 | > 16 µM | 8.7 µM |  |  | 
4 | COc1ccc(F)cc1C(=O)/C=C/c1ccnc2ccccc12 | 4.1 µM | 5.1 µM | 0.8 |  | 
5 | COc1ccc(F)cc1C(=O)/C=C/c1ccc2ccccc2n1 | 0.67 µM | 3.8 µM | 0.18 |  | 
6 | COc1ccc(C(=O)/C=C/c2cnc3ccccc3c2)c(F)c1 | 3.1 µM | 2.1 µM | 1.5 |  | 
7 | COc1ccc(OC)c(C(=O)/C=C/c2ccnc3ccccc23)c1 | 7.3 µM | 3 µM | 2.4 |  | 
8 | COc1ccc(C(=O)/C=C/c2cnc3ccccc3c2)cc1 | 3.3 µM | 1.8 µM | 1.8 |  | 
9 | COc1ccc(C(=O)/C=C/c2ccc3ccccc3c2)cc1OC | 7.7 µM | 9.8 µM | 0.79 |  | 
10 | O=C(/C=C/c1cnc2ccccc2c1)c1ccc(Cl)c(Cl)c1 | 12 µM | 3.1 µM | 3.9 |  | 
11 | COc1cc(OC)cc(C(=O)/C=C/c2cnc3ccccc3c2)c1 | 4.3 µM | 11 µM | 0.39 |  | 
12 | COc1cc(F)ccc1C(=O)/C=C/c1cnc2ccccc2c1 | 1.5 µM | 1.1 µM | 1.4 |  | 
13 | O=C(/C=C/c1ccnc2ccccc12)c1ccc(F)c(F)c1 | 5.7 µM | 9.4 µM | 0.61 |  | 
14 | COc1ccc(C(=O)/C=C/c2ccc3ccccc3n2)cc1F | 5.3 µM | 1.3 µM | 4.1 |  | 
15 | COc1cccc(OC)c1C(=O)/C=C/c1ccc2ccccc2c1 | 3.3 µM | 3.4 µM | 0.97 |  | 
16 | COc1ccc(C(=O)/C=C/c2cnc3ccccc3c2)cc1Cl | 1.6 µM | 2.3 µM | 0.7 |  | 
17 | COc1ccc(C(=O)/C=C/c2ccnc3ccccc23)cc1OC | 0.5 µM | 0.88 µM | 0.57 | inactive | 15.6 min
18 | COc1cc(OC)cc(C(=O)/C=C/c2cccc3ccccc23)c1 | 4.3 µM | 4.5 µM | 0.96 |  | 
19 | COc1ccc(C(=O)/C=C/c2ccnc3ccccc23)cc1 | 10 µM | 5.4 µM | 1.9 |  | 
20 | COc1ccc(C(=O)/C=C/c2ccnc3ccccc23)cc1F | 3.2 µM | 0.93 µM | 3.4 | inactive | 30.6 min

Row | Compound | IC50 (Plasmodium falciparum [1]) | IC50 (Plasmodium falciparum [2]) | Ratio IC50 (Plasmodium falciparum [3]) | Activity (Mus musculus) | half-life [4]
21 | COc1ccc(C(=O)/C=C/c2cccc3ccccc23)c(OC)c1OC | 5.8 µM | 4.3 µM | 1.3 |  | 
22 | COc1ccc(OC)c(C(=O)/C=C/c2cnc3ccccc3c2)c1 | 2.7 µM | 2 µM | 1.4 |  | 
23 | COc1ccc(C(=O)/C=C/c2cnc3ccccc3c2)c(OC)c1 | 3.3 µM | 4.8 µM | 0.7 |  | 
24 | COc1ccc(C(=O)/C=C/c2ccnc3ccccc23)c(OC)c1 | 2 µM | 3 µM | 0.67 |  | 
25 | COc1cccc(OC)c1C(=O)/C=C/c1cnc2ccccc2c1 | 1.1 µM | 2.2 µM | 0.53 |  | 
26 | O=C(/C=C/c1cnc2ccccc2c1)c1cc(F)ccc1F | 7.8 µM | 5.6 µM | 1.4 |  | 
27 | O=C(/C=C/c1cnc2ccccc2c1)c1ccc(F)cc1F | 6.2 µM | 5 µM | 1.2 |  | 
28 | O=C(/C=C/c1ccnc2ccccc12)c1cc(Cl)ccc1Cl | 0.23 µM | 0.19 µM | 1.2 | inactive | 
29 | COc1ccc(C(=O)/C=C/c2ccc3ccccc3n2)c(OC)c1OC | 3.3 µM | 2.9 µM | 1.1 |  | 
30 | COc1cc(C(=O)/C=C/c2ccc3ccccc3c2)cc(OC)c1OC | 6 µM | 6.6 µM | 0.91 |  | 
31 | COc1cc(C(=O)/C=C/c2cnc3ccccc3c2)cc(OC)c1OC | 14 µM | 21 µM | 0.67 |  | 
32 | COc1ccc(F)cc1C(=O)/C=C/c1cnc2ccccc2c1 | 1.1 µM | 0.46 µM | 2.4 |  | 
33 | COc1ccc(C(=O)/C=C/c2ccc3ccccc3c2)cc1 | > 17 µM | > 17 µM |  |  | 
34 | COc1ccc(C(=O)/C=C/c2cnc3ccccc3c2)c(OC)c1OC | 2.8 µM | 6.7 µM | 0.42 |  | 
35 | COc1cc(F)ccc1C(=O)/C=C/c1ccnc2ccccc12 | 6.2 µM | 6 µM | 1 |  | 
36 | COc1ccc(C(=O)/C=C/c2cccc3ccccc23)c(OC)c1 | 4.6 µM | 4.9 µM | 0.94 |  | 
37 | O=C(/C=C/c1ccnc2ccccc12)c1ccc(Cl)c(Cl)c1 | 0.8 µM | 1.7 µM | 0.47 | inactive | 
38 | COc1ccc(OC)c(C(=O)/C=C/c2cccc3ccccc23)c1 | 2.8 µM | 2.9 µM | 0.97 |  | 
39 | O=C(/C=C/c1cnc2ccccc2c1)c1ccc(Cl)cc1Cl | 6.3 µM | 7.9 µM | 0.8 |  | 
40 | COc1ccc(C(=O)/C=C/c2cnc3ccccc3c2)cc1OC | 2.2 µM | 3.4 µM | 0.65 |  | 

Row | Compound | IC50 (Plasmodium falciparum [1]) | IC50 (Plasmodium falciparum [2]) | Ratio IC50 (Plasmodium falciparum [3]) | Activity (Mus musculus) | half-life [4]
41 | COc1ccc(C(=O)/C=C/c2ccc3ccccc3c2)c(OC)c1OC | > 14 µM | > 14 µM |  |  | 
42 | COc1cc(C(=O)/C=C/c2cccc3ccccc23)cc(OC)c1OC | 4.8 µM | 5.2 µM | 0.92 |  | 
43 | O=C(/C=C/c1ccnc2ccccc12)c1ccc(Cl)cc1Cl | 18 µM | 6.2 µM | 2.9 |  | 
44 | O=C(/C=C/c1cnc2ccccc2c1)c1cc(Cl)ccc1Cl | 1.7 µM | 0.62 µM | 2.7 | inactive | 24.6 min
45 | COc1ccc(C(=O)/C=C/c2ccnc3ccccc23)c(F)c1 | 4.5 µM | 2.4 µM | 1.9 |  | 
46 | COc1ccc(C(=O)/C=C/c2ccnc3ccccc23)cc1Cl | 0.95 µM | 1.8 µM | 0.53 |  | 
47 | COc1ccc(OC)c(C(=O)/C=C/c2ccc3ccccc3c2)c1 | 5 µM | 5.5 µM | 0.91 |  | 
48 | COc1ccc(Cl)cc1C(=O)/C=C/c1cnc2ccccc2c1 | 0.59 µM | 0.95 µM | 0.62 |  | 
49 | COc1ccc(C(=O)/C=C/c2cccc3ccccc23)cc1OC | 5 µM | 5.2 µM | 0.96 |  | 
50 | COc1ccc(C(=O)/C=C/c2ccc3ccccc3n2)c(OC)c1 | 1.2 µM | 2 µM | 0.6 |  | 
51 | O=C(/C=C/c1ccc2ccccc2n1)c1ccc(F)cc1F | 1.3 µM | 2.3 µM | 0.57 |  | 
52 | O=C(/C=C/c1cnc2ccccc2c1)c1ccc(F)c(F)c1 | 5.8 µM | 8.5 µM | 0.68 |  | 
53 | COc1ccc(C(=O)/C=C/c2cccc3ccccc23)cc1 | 10 µM | 9.1 µM | 1.1 |  | 
54 | COc1cccc(OC)c1C(=O)/C=C/c1ccnc2ccccc12 | 5.7 µM | 13 µM | 0.44 |  | 
55 | O=C(/C=C/c1ccnc2ccccc12)c1cc(F)ccc1F | 8.6 µM | 3.7 µM | 2.3 |  | 
56 | COc1cc(OC)cc(C(=O)/C=C/c2ccc3ccccc3c2)c1 | 9.5 µM | 7.4 µM | 1.3 |  | 
57 | COc1ccc(C(=O)/C=C/c2cnc3ccccc3c2)cc1F | 2.7 µM | 1.6 µM | 1.7 |  | 
58 | CCN(CC)CCCC(C)Nc1ccnc2cc(Cl)ccc12 (stereo not drawn) |  |  |  | Active | 
59 | COc1ccc(C(=O)/C=C/c2ccc3ccccc3n2)cc1 | > 17 µM | 4.7 µM |  |  | 
